Experiments:
[1] = target: T1, 5-hydroxytryptamine receptor 1A (Rattus norvegicus, UniProt P19327); assay: Displacement of [3H]-8-OH-DPAT from 5HT1A receptor in rat hippocampus homogenates after 15 mins by scintillation counting; format: tissue-based
T1 sequence (P19327 whole entry): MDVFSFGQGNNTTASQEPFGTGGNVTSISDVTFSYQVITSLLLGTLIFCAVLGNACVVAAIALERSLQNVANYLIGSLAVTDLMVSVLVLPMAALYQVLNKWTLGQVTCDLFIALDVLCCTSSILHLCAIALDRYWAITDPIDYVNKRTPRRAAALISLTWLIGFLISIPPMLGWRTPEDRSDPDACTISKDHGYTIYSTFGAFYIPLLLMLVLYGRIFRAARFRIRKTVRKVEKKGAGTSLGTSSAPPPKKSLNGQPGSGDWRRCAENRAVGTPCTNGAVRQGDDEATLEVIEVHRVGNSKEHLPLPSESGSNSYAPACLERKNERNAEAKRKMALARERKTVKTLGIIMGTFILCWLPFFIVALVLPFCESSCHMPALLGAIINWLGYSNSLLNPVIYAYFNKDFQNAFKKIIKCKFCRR
Outline: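 Rat hippocampal membranes were prepared in 50 mM Tris–HCl pH 7.4 (35,000 g spins, 10 min at 37 °C between). Resuspended in Tris–HCl with 4 mM MgCl2, 10 mM pargyline and 0.1% ascorbate. 1 nM [3H]-8-OH-DPAT, 15 min at 37 °C, GF/B filtration. 10 μM 5-HT defined nonspecific binding. Triplicates at 7–8 concentrations (10⁻¹¹–10⁻⁴ M).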

[2] = target: T2, 5-hydroxytryptamine receptor 7 (Homo sapiens, UniProt P34969); assay: Displacement of [3H]-5-CT from cloned human 5HT7B receptor expressed in HEK293 cells after 1 hr by scintillation counting; format: cell-based
Outline: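 HEK293 membranes stably expressing human 5-HT7b receptor, homogenized and spun twice at 35,000 g with 15 min at 37 °C between. Assay buffer was 50 mM Tris–HCl with 4 mM MgCl2, […] and 0.1% ascorbate. 0.6 nM [3H]-5-CT, 1 h at 37 °C, then filtration. 10 μM 5-HT defined nonspecific binding. Triplicates at 7–8 concentrations (10⁻¹¹–10⁻⁴ M).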

[3] = target: 5-hydroxytryptamine receptor 2A (Homo sapiens) (UniProt P28223); assay: Binding affinity to 5HT2A receptor (unknown origin) at 10 nM
[4] = target: 5-hydroxytryptamine receptor 2A (Homo sapiens) (UniProt P28223); assay: Binding affinity to 5HT2A receptor (unknown origin) at 1 uM
[5] = target: T3, 5-hydroxytryptamine receptor 1A (Homo sapiens, UniProt P08908); assay: Binding affinity to 5HT1A receptor (unknown origin)
T3 sequence (P08908 whole entry): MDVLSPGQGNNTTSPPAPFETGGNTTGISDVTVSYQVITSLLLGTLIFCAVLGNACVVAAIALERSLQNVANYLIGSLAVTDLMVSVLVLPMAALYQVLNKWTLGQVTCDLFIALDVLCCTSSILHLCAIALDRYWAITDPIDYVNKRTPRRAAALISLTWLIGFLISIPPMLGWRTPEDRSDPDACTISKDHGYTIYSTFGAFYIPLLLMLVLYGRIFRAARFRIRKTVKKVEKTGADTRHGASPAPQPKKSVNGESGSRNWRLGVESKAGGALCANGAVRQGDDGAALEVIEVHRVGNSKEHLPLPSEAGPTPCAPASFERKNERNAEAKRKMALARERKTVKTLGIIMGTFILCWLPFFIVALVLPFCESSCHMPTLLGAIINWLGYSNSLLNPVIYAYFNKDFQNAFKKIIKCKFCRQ

[6] = target: T2, 5-hydroxytryptamine receptor 7; assay: Binding affinity to 5HT7 receptor (unknown origin)
[7] = Selectivity ratio of Ki for human 5HT7B receptor to Ki for 5HT1A receptor in rat hippocampus homogenates; format: tissue-based
Outline: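 Ratio of Ki values from two radioligand displacement assays. 5-HT1A: rat hippocampal membranes, 1 nM [3H]-8-OH-DPAT, 15 min at 37 °C, filtration. 5-HT7b: membranes from HEK293 cells stably expressing the human receptor, 0.6 nM [3H]-5-CT, 1 h at 37 °C. Both used Tris-HCl buffer with MgCl2, pargyline and ascorbate, and 10 μM 5-HT for nonspecific binding. Compounds were tested in triplicate at 7–8 concentrations (10⁻¹¹–10⁻⁴ M). Ki was derived by Cheng–Prusoff from three experiments.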

Chain of 5-hydroxytryptamine receptor 2A (Homo sapiens) (P28223 whole entry): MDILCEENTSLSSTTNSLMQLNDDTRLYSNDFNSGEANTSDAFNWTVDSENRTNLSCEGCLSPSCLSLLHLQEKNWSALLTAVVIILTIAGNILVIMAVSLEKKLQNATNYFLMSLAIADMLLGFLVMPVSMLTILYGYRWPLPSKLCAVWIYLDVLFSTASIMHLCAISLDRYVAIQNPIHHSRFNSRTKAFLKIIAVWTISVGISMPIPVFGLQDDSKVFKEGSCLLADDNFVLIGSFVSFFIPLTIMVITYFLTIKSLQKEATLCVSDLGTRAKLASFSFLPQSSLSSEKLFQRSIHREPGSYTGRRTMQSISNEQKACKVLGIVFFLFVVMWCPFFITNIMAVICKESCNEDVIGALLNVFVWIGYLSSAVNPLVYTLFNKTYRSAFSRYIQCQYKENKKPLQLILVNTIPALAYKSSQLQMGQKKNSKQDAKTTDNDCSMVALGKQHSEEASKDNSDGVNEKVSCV
T2 sequence (P34969 whole entry): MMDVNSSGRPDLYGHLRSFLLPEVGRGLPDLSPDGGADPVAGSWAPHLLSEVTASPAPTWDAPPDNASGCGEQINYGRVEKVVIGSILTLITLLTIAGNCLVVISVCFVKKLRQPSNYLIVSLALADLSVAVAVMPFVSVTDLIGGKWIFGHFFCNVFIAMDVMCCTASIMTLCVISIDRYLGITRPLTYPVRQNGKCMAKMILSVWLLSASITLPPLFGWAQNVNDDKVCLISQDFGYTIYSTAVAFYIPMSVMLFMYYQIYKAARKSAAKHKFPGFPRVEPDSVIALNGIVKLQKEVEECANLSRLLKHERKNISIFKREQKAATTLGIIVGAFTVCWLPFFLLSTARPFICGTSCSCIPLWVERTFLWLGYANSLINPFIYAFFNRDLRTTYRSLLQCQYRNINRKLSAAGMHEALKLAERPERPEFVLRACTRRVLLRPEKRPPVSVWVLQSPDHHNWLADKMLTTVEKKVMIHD

| Structure (SMILES) | Ki [1] | further results |
| --- | --- | --- |
| c1ccc(N2CCN(Cc3cn(-c4ccc5ccccc5c4)c4ccccc34)CC2)cc1 | 1950 nM |  |
| Cc1ccccc1-n1cc(CCN(C)C)c2ccccc21 | 59 nM | Ki [2]: 283 nM |
| Cc1ccccc1-n1cc(CN2CCN(C)CC2)c2ccccc21 | 2910 nM |  |
| COc1ccccc1N1CCN(Cc2cn(-c3ccccc3C)c3ccccc23)CC1 | 15 nM |  |
| Oc1ccccc1N1CCN(Cc2cn(-c3cccc4ccccc34)c3ccccc23)CC1 | 57 nM |  |
| COc1ccccc1N1CCN(Cc2cn(-c3ccccc3C(C)C)c3ccccc23)CC1 | 58 nM |  |
| CN(C)CCc1cn(-c2cccc3ccccc23)c2ccccc12 | 144 nM | Ki [2]: 649 nM |
| Cc1ccccc1-n1cc(CN2CC=C(c3ccccc3)CC2)c2ccccc21 | 178 nM |  |
| COc1ccccc1N1CCN(Cc2cn(-c3ccccn3)c3ccccc23)CC1 | 55 nM |  |
| N#Cc1ccccc1-n1cc(CN2CCN(c3ccccc3)CC2)c2ccccc21 | 36 nM |  |
| c1ccc(N2CCN(Cc3cn(-c4ccccc4)c4ccccc34)CC2)cc1 | 216 nM |  |
| c1ccc(-c2ccc(-n3cc(CN4CCN(c5ccccc5)CC4)c4ccccc43)cc2)cc1 | 49000 nM |  |
| COc1ccccc1N1CCN(Cc2cn(-c3cccc(C)c3C)c3ccccc23)CC1 | 17 nM | inhibition [3]: 0%; inhibition [4]: 0% |
| COc1ccccc1N1CCN(Cc2ccn(-c3ccccc3C)c2)CC1 |  | Ki [5]: 41 nM; Ki [6]: 21 nM |
| COc1ccccc1N1CCN(Cc2cn(-c3cccc4ccccc34)c3ccccc23)CC1 | 70 nM | inhibition [3]: 6%; inhibition [4]: 10% |
| c1ccc(N2CCN(Cc3cn(-c4ccccn4)c4ccccc34)CC2)cc1 | 95 nM |  |
| CN(C)CCc1cn(-c2ccccc2)c2ccccc12 | 62 nM | Ki [2]: 1200 nM; Ratio Ki [7]: 19 |
| COc1ccccc1N1CCN(Cc2cn(-c3ccccc3)c3ccccc23)CC1 | 10 nM |  |
| c1ccc(N2CCN(Cc3cn(-c4cccnc4)c4ccccc34)CC2)cc1 | 190 nM |  |
| c1ccc(N2CCN(Cc3cn(-c4cccc5ccccc45)c4ccccc34)CC2)cc1 | 545 nM |  |
| Cc1cccc(-n2cc(CCN(C)C)c3ccccc32)c1C | 76 nM | Ki [2]: 317 nM |
| Cc1ccccc1-n1cc(CN2CCN(c3ccccc3)CC2)c2ccccc21 | 95 nM |  |
| Cc1ccc(-n2cc(CN3CCN(c4ccccc4)CC3)c3ccccc32)cc1 | 332 nM |  |
| Cc1cccc(-n2cc(CN3CCN(c4ccccc4)CC3)c3ccccc32)c1 | 90 nM |  |
| FC(F)(F)c1ccccc1-n1cc(CN2CCN(c3ccccc3)CC2)c2ccccc21 | 81 nM |  |
| Oc1ccccc1N1CCN(Cc2cn(-c3ccccc3)c3ccccc23)CC1 | 17 nM |  |
| COc1ccccc1-n1cc(CN2CCN(c3ccccc3)CC2)c2ccccc21 | 86 nM |  |
| CCc1ccccc1-n1cc(CN2CCN(c3ccccc3)CC2)c2ccccc21 | 134 nM |  |
| Cc1cccc(-n2cc(CN3CCN(c4ccccc4)CC3)c3ccccc32)c1C | 324 nM |  |
| CC(C)c1ccccc1-n1cc(CN2CCN(c3ccccc3)CC2)c2ccccc21 | 118 nM |  |

Source: ChEMBL document CHEMBL3120113, “New 1-arylindoles based serotonin 5-HT7 antagonists. Synthesis and binding evaluation studies” (Eur J Med Chem, 2014)
